CendR NRP1 mod: alters CendR peptide binding to human NRP-1; AID 602438; inhibition, % at 25 µM; 0.85% of 360,000 active; FAM-RPARPAR peptide binding to NRP-1, fluorescence polarization;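 active = inhibition or corrected inhibition above about 18%, plus a signal ratio from 0.5 to 1.5, limit read from the data, passing the limit was not always enough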
Lipid droplet: modulators of hepatic lipid droplet formation; AML12 mouse hepatocytes, oleate lipid droplets, BODIPY imaging; inhibition, % at 6.5 µM; 0.4% of 240,000 active; AID 1656;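 active = lipid droplet intensity inhibited by at least 50%, with more than 500 cells counted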
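Assay system: AML12 hepatocytes (mouse); Probe or stimulus: oleic acid at 100 µM to induce lipid droplet formation; Dosing: compound at 6.5 µM only; Schedule: compound with oleate, overnight; Detection: fluorescence imaging, 20x objective, two fields per well; Measure: % inhibition of lipid droplet signal.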
Arr AP2 block: blocks beta-arrestin peptide binding to AP2 adaptin. FITC-arrestin peptide / GST-AP2 beads, flow cytometry; AP2 beta2 appendage carries R879A mutation. inhibition, % at 10 µM. 0.31% of 340,000 active. AID 504490;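 active = inhibition above a set limit, near 3 SD of compounds lacking own fluorescence, cut at about 54% in these data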;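 also: plate controls were DMSO wells for no effect and 5 µM unlabelled arrestin peptide for full effect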
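System: GST-AP2 R879A glutathione beads. Medium: PBS with 0.05% Tween 20 and 0.1% BSA. Also added: FITC-arrestin peptide, 50 nM. Incubation: 12 min plus 1 h, RT. Measured by: high-throughput flow cytometry of beads, ex 488, em 535 nm. Evaluation: percent drop in bead-associated FITC signal.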
M18AAP inhibitor: PfM18AAP enzyme inhibition; AID 1822; inhibition, % at 7.35 µM; recombinant PfM18AAP, H-Glu-NHMec fluorogenic cleavage; 1.2% of 290,000 active;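 active = inhibition above the campaign mean inhibition over all tested compounds plus 3 SD, cut at about 28% in these data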;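 also: 0% = plate median of test compound wells and 100% = 2 mM ZnCl2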
HTR2A ag: mouse HTR2A agonism via beta-arrestin recruitment. activation, % at 7.6 µM. P35363. CHO-K1 mHTR2A beta-arrestin complementation, luminescence; percent of 30 µM serotonin response. AID 624169. 0.66% of 360,000 active;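 active = activation above a run cutoff, the mean activation of all tested compounds plus 3 SD, cut at about 14% in these data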;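 also: 0% = plate median of compound wells and 100% = 30 µM serotonin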
Target sequence (P35363 whole entry, looked up): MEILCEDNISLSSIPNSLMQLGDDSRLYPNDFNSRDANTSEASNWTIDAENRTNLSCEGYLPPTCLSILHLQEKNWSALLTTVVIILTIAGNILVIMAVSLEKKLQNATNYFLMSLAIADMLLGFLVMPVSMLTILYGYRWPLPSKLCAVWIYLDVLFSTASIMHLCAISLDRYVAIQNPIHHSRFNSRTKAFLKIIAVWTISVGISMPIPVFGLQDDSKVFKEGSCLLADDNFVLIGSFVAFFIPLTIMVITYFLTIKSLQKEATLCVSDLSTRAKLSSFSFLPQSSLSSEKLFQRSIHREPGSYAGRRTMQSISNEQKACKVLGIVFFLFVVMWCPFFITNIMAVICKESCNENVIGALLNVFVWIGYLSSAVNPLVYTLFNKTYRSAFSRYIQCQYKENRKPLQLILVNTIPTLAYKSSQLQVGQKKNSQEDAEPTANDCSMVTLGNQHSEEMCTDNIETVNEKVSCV
sPLA2-III inh: Blocks human group III sPLA2 activity | Q9NZ20 | QFRET BODIPY PC-A2 liposome hydrolysis, fluorescence | inhibition, % at 12.2 µM | 0.56% of 370,000 active | AID 743126;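 active = inhibition above mean plus 3 SD of compounds lying within the high and low control bounds, cut at about 19% in these data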;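 also: 0% = median of test compound wells and 100% = no enzyme DMSO wells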
MOR ag counter: OPRM1 agonism in mouse HTR2A counterscreen; shares compounds with HTR2A ag; U2OS OPRM1 beta-arrestin PathHunter, luminescence; DMSO 0%, DAMGO 9.3 µM 100%; activation, % at 9.3 µM; 5.3% of 2,300 active;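 active = mean activation above the mean of DMSO-only wells plus 3 SD, cut at about 0.5% in these data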
HTR2A ag conf: confirmation of mouse HTR2A serotonin receptor agonists; shares compounds with HTR2A ag; CHO-K1 PathHunter beta-arrestin recruitment, luminescence; DMSO 0%, 30 µM serotonin 100%; activation, % at 7.6 µM; 19% of 2,300 active; AID 624381;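 active = mean activation across triplicates above the hit threshold derived in the original primary screen, cut at about 15% in these data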
Numbers without * were called inactive; . = no result shown. A selection: hits, their analogues and other compounds. The true share with any hit is near 3.3%.

SMILES | CendR NRP1 mod | Lipid droplet | Arr AP2 block | M18AAP inhibitor | HTR2A ag | sPLA2-III inh | MOR ag counter | HTR2A ag conf
Cc1ccc(C(=O)N/C(=C/c2ccccc2)C(=O)NC(Cc2ccccc2)C(=O)O)cc1 (configuration not stated) | -4 | 14 | -9 | 0 | 16* | 5 | -1 | 42*
O=C(Nc1ccc(C(=O)O)cc1)/C(=C/c1ccc2c(c1)OCO2)NC(=O)c1cccc(Br)c1 | -19 | -1 | 6 | -2 | 19* | -9 | 0 | -5
COc1ccc(CN(C)C(=O)c2cccc(NC(=O)CC3SC(N4CCCCC4)=NC3=O)c2)c(OC)c1 (configuration not stated) | -9 | . | 4 | . | -3 | -19 | . | .
CC1(C)CC(NC(=S)Nc2ccc(S(N)(=O)=O)cc2)CC(C)(C)N1 | -7 | 3 | 24 | 2 | 6 | -2 | . | .
O=C(Nc1ccc2snnc2c1)N1CCSCC1 | 14 | . | -3 | 6 | 17* | 1 | 0 | 3
CC(=O)NS(=O)(=O)c1ccc(NC(=O)c2ccc3c(c2)NC(=O)CS3)cc1 | 6 | . | 1 | . | -1 | -7 | . | .
COc1cccc(OC)c1OCCOCCn1cnc2ccccc2c1=O | 0 | -7 | 0 | -4 | 18* | 4 | 0 | -3
C=CCNC(=O)O/N=C/c1csc([N+](=O)[O-])c1 | 7 | -6 | -2 | -5 | 17* | 4 | 0 | -2
O=C1CC(c2ccccc2)c2ccccc21 (configuration not stated) | 2 | . | 0 | 5 | -2 | -2 | . | .
C(=N\Nc1nc(N2CCCC2)nc(N2CCCC2)n1)/c1cccnc1 | 1 | -12 | -11 | -4 | 15* | 12 | 0 | -1
CCOC(=O)[C@@]12CCC3=C1N(CCC3)C(=O)[C@H](CC(=O)N1CCCC1)C2 | . | . | . | . | . | 7 | . | .
C[C@@H]1ON(C)[C@H]2C[C@H]3c4cc(N5CCN(C)CC5)ccc4CCN3C[C@@H]12 | . | . | . | . | . | 0 | . | .
CC1(C)Cc2c(cnn2-c2ccccc2)C(NC(=O)CCCn2cncn2)C1 (configuration not stated) | -1 | -17 | 14 | -4 | 0 | 0 | . | .
COC(=O)c1cc2ccsc2n1CC(=O)Nc1cc(Cl)ccc1OC | 10 | -6 | 34 | 2 | 19* | -1 | -1 | -4
C[C@@H]1ON(C)[C@H]2C[C@H]3c4[nH]c5ccccc5c4CCN3C[C@@H]12 | -8 | . | . | . | 22* | 7 | 0 | 13
CCc1ccc(/C=c2\s/c(=C\C(=O)C(C)(C)C)[nH]c2=O)cc1 | -2 | 50 | -4 | 0 | 1 | -2 | . | .
COc1ccc(NC(=O)c2cc(S(=O)(=O)Nc3ccc(OC)cc3)cs2)cc1 | 0 | -10 | -12 | -8 | -3 | -18 | . | .
CCn1c(SCC(=O)N2CCN(c3ccc(Cl)cc3)CC2)nc2ccccc2c1=O | -2 | 9 | -3 | 2 | 6 | 8 | . | .
Cc1csc2c(N3CCN(C(=O)Nc4ccc(OC(F)(F)F)cc4)CC3)ncnc12 | 2 | 1 | -15 | 0 | 14* | -6 | 0 | 1
FC(F)(F)Oc1cccc(Cn2ccc3ccc(-c4ccc5ccn(Cc6ccccc6)c5c4)cc32)c1 | . | . | . | . | . | 16 | . | .
COc1ccccc1NC(=O)c1ccccc1SCC(=O)N1CCCC1 | 0 | . | . | . | 14* | -1 | -1 | -4
Cc1ccnc(NS(=O)(=O)c2ccc(NC(=O)c3snnc3C)cc2)n1 | -2 | -2 | -4 | -3 | 15* | -10 | -1 | 0
O=C(/C=C/c1ccccc1Cl)N(c1ccccn1)C1CCCCC1 | -22 | -30 | -2 | -6 | 16* | -2 | 0 | 40*
O=C(CN1C(=O)NC2(CCCC2)C1=O)NCc1ccc(Cl)cc1 | -3 | . | 27 | . | 19* | 9 | 0 | -2
COc1ccc(CC(=O)N[C@@H]2c3cc(OC)c(OC)cc3C[C@H]2O)cc1 | -1 | . | 33 | . | 18* | -1 | -1 | -3
SMILES | CendR NRP1 mod | Lipid droplet | Arr AP2 block | M18AAP inhibitor | HTR2A ag | sPLA2-III inh | MOR ag counter | HTR2A ag conf
C/C(=N/Nc1ncc(Br)cn1)c1ccc(Br)cc1 | -10 | 8 | -7 | -1 | -5 | -4 | . | .
Cc1cccc(-n2ncc3c2CCCC3NC(=O)CCN2CCCO2)c1C (configuration not stated) | -3 | 0 | 19 | -10 | 16* | 1 | -1 | 2
Cc1[nH]nc2c1C(c1ccc3c(c1)OCO3)N(Cc1ccccc1)C2=O (configuration not stated) | . | . | . | . | . | -7 | . | .
Cc1cc(C)cc(Nc2ccc(C(=O)O)cc2[N+](=O)[O-])c1 | -6 | -1 | 10 | 5 | 3 | 18 | . | .
Cc1csc(SCC(=O)NCCc2ccc(Cl)cc2)n1 | -5 | -10 | 6 | 0 | 0 | -5 | . | .
Cc1ccc(NC(=O)CSc2nc3ccccc3c(=O)n2CCCN2CCCCC2)cc1C | -9 | . | 3 | -5 | 16* | -18 | 0 | 12
Cn1c(=O)n(C)c2cc(/C=C3/SC(=O)N(CC(=O)N4CCOCC4)C3=O)ccc21 | -11 | -40 | -14 | -10 | 17* | 9 | -1 | -1
Cc1ccccc1NC(=O)c1sc2nc3c(c(-c4ccco4)c2c1N)CCC3 | -50 | . | 8 | 9 | -2 | 5 | . | .
COc1cccc(NC(=O)c2ccccc2-c2ccccc2)c1 | 7 | -12 | -7 | -3 | 0 | -1 | . | .
O=C(c1ccco1)N1CCN(Cc2ccccc2Br)CC1 | -10 | -12 | 20 | -17 | 16* | 9 | -1 | 64*
CC(C)Oc1ccc(F)cc1-c1cc(C(=O)Nc2ccccc2)[nH]n1 | 4 | . | . | . | -6 | -9 | . | .
CC1=C(C(=O)N2CCOCC2)CC(CC(=O)NCCc2ccccn2)C(=O)N1CCCN1CCCC1=O (configuration not stated) | -4 | . | . | . | 1 | 14 | . | .
O=C(CSc1n[nH]c(-c2ccco2)n1)Nc1sc2c(c1C(=O)Nc1ccccc1)CCCC2 | -22 | 0 | 24 | 15 | 16* | -7 | 0 | 18*
Cc1ccc(NC(=O)CN2C(=O)NC(C)(c3ccc4c(c3)OCO4)C2=O)cc1 (configuration not stated) | -8 | . | -20 | . | 0 | 1 | . | .
O=C(Nc1ccc2ccccc2c1)C(c1ccc(C(F)(F)F)cc1)n1c(=O)c(-c2cc3ccccc3[nH]2)nc2ccccc21 (configuration not stated) | 14 | . | . | . | -6 | 6 | . | .
Cc1nc2ccccc2c(=O)n1/N=C/c1cccnc1 | -6 | 4 | -7 | -5 | 15* | 2 | -1 | -1
